Results of several laboratories.
Each line is one published result; the experiments were not run side by side.
Target: SNF-related serine/threonine-protein kinase (SNRK, Homo sapiens, UniProt Q9NRH2)
Residues used in one study (Q9NRH2 1-765): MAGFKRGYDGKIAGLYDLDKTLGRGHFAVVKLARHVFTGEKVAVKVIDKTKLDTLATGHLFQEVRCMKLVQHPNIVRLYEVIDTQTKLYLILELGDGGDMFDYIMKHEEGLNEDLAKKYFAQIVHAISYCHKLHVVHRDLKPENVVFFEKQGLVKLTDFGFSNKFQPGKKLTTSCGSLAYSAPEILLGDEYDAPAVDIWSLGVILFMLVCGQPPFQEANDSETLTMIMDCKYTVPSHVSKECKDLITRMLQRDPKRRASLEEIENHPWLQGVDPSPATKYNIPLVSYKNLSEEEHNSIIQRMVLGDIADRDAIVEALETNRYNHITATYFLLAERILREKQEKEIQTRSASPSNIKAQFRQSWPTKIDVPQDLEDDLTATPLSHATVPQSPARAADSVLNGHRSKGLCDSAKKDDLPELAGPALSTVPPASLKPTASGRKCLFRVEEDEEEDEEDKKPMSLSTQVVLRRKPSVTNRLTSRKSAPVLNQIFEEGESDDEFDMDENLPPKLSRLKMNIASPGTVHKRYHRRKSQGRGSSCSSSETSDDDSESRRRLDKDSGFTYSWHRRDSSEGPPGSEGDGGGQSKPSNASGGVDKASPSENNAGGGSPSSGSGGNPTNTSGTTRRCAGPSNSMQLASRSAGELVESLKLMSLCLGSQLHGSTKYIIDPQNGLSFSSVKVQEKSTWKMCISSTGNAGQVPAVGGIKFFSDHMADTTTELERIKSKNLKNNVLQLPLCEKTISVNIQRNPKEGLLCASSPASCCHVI

Cc1ccc(NC(=O)c2ccc(C)c(C(F)(F)F)c2)cc1C#Cc1nn(C2CCC(O)CC2)c2ncnc(N)c12 (stereo not drawn)
remaining signal (cell-free assay; 10 µM): 92%

Nc1ncnc2occ(-c3ccc(NC(=O)Nc4cc(C(F)(F)F)ccc4F)cc3)c12
remaining signal (cell-free assay; inhibitor; 20 µM): 64%

Cc1sc(C(=O)NC2COC2)cc1-n1cc(NC(=O)Nc2c(F)cccc2Cl)cn1
remaining activity (enzyme activity; inhibitor; 10 µM): 102%

c1ccc(CNc2nc(N3CCOc4ccccc43)nc3c2CCCC3)cc1
inhibition (target engagement in cells; inhibitor; chemoproteomics; 20 mM): 0.3%

Cc1cc(NC(=O)c2cccc3cc(-c4cccc5[nH]nc(N)c45)ccc23)ccc1F
activity vs control (enzyme activity; inhibitor; 0.1 µM): 109%

CN1CC(Oc2cnc(C#N)cc2-c2ccn3nc(NC(=O)C4CC4)cc3c2)C1
inhibition (enzyme activity; inhibitor; 1 µM): -12%

CNC(=O)Nc1ccc2c(c1)CC[C@@]21OC(=O)N(CC(=O)N(Cc2ccc(F)cc2)[C@@H](C)C(F)(F)F)C1=O
remaining binding (cell-free assay; competition with immobilised ligand; 1 µM): 96%

O=C(Nc1cnn(-c2csc(C(=O)NC3COC3)c2)c1)Nc1ccccc1Cl
remaining activity (enzyme activity; inhibitor; 5 µM): 96.8%

COc1cccc2c(NCc3ccccc3)nc(-n3c(N)nc4ccccc43)nc12
inhibition (target engagement in cells; inhibitor; chemoproteomics; 20 mM): 1.2%

C[C@@H]1CN(c2cc(-c3nn(C)c4ccc(OC5(C)CC5)cc34)ncn2)C[C@H](C)O1
remaining binding (cell-free assay; competition with immobilised ligand; 1 µM): 92%

COc1cc(Cl)c(C(=O)N[C@@H](CN[C@H]2CC[C@@H](N)CC2)Cc2ccc(C#N)cc2)cc1-c1ccc(CN[C@H](C)c2ccc(C)cc2)o1
remaining activity (enzyme activity; inhibitor; 1 µM): 104%

Cc1cnc(NC2CCOCC2)nc1-n1cnc(C(=O)NC(CN)c2cc(F)cc(Cl)c2)c1 (stereo not drawn)
remaining activity (enzyme activity; inhibitor; radiometric; 1 µM): 100%
